Source: ChEMBL document CHEMBL2434876, “Design, synthesis and biological evaluation of 2-substituted quinolines as potential antileishmanial agents” (Eur J Med Chem, 2013)
pIC50: −log10 of the molar value. Activity calls are given as the source filed them. No cut-off for these calls is given here.

Legend:
Leishmania donovani [1] = test: Antileishmanial activity against Leishmania donovani MHOM/IN/80/Dd8 amastigotes infected in mouse J774A1 cells assessed as parasite growth inhibition after 72 hrs by luciferase reporter gene assay; assay type: functional, organism-based; details: MHOM/IN/80/Dd8, J774.A1, 72 h
In short: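 J774A.1 macrophages (4 x 10^3/well) in RPMI-1640 with 10% FCS for 24 h, then infected with stationary-phase luciferase-expressing promastigotes (4 x 10^4/well). Non-internalized parasites washed off after 24 h. Compounds given as 7-point serial dilution from 100 µM for 72 h at 37°C. Steady-Glo luminescence read; IC50 from four-parameter Hill fit, mean of two independent experiments.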

[2] = Cytotoxicity against African green monkey Vero cells after 72 hrs by MTT assay; assay type: cell-based; details: chlorocebus sabaeus
In short: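 Exponentially growing Vero cells (1 x 10^5/well) exposed 72 h at 37°C, 5% CO2, to 7-point threefold dilutions from 400 µM (DMSO stocks diluted in medium), with DMSO vehicle controls. MTT added for 2 h, formazan dissolved in DMSO, absorbance read at 544 nm. CC50 is the concentration halving viability versus medium-only cells; mean of two independent experiments.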

[3] = Drug metabolism in human liver microsomes at 1 uM after 30 mins by LC-MS/MS analysis; assay type: ADME, Microsome; details: read-out: Drug metabolism
In short: (§1)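 Liver microsomes (1 mg/mL protein) in sodium phosphate buffer pH 7.4 with 5 mM NADPH, preincubated 10 min at 37°C. Test compound taken from a 200 µM acetonitrile:DMSO (96:4) stock. Samples analysed by LC/MS/MS as analyte/internal standard peak-area ratio. Percent metabolized at 30 min relative to 0 min; NADPH-free controls run in parallel.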

[4] = Drug metabolism in mouse liver microsomes at 1 uM after 30 mins by LC-MS/MS analysis; assay type: ADME, Microsome; details: read-out: Drug metabolism; in short: as §1
[5] = Selectivity index, ratio of CC50 for African green monkey Vero cells to IC50 for Leishmania donovani MHOM/IN/80/Dd8 amastigotes; assay type: functional
In short: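 Selectivity index is Vero CC50 divided by IC50 against intracellular L. donovani amastigotes in J774A.1 cells, each measured over 72 h.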

[6] = Drug metabolism in hamster liver microsomes at 1 uM after 30 mins by LC-MS/MS analysis; assay type: ADME, Microsome; details: cricetinae, read-out: Drug metabolism; in short: as §1
Leishmania donovani [7] = test: Antileishmanial activity against Leishmania donovani MHOM/IN/80/Dd8 amastigotes infected in golden hamster assessed as parasite growth inhibition at 50 mg/kg, ip bid for 5 days measured on day 7 by Giemsa staining assay; assay type: functional; details: MHOM/IN/80/Dd8, ip, route intraperitoneal, read-out: GI
In short: (§2)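 Inbred golden hamsters, 40-45 g, infected intracardially with 1 x 10^7 L. donovani amastigotes. Animals with +1 spleen biopsy grade (5-15 amastigotes/100 nuclei) were randomized, 5-6 per group. Dosing in distilled water/PBS began 48 h after biopsy and ran 5 consecutive days. Post-treatment spleen biopsy on day 7, Giemsa count; percent inhibition corrected for initial count and untreated-control increase.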

[8] = AUClast in Swiss Albino mouse at 50 mg/kg, po by LC-MS/MS analysis; assay type: ADME, organism-based; parameters: time 0 - last, dose 50 mg/kg, route oral; details: plasma
In short: (§3)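 Male Swiss Albino mice, 8-12 weeks, 30-40 g, fasted 4 h pre-dose and fed 4 h post-dose. Parallel groups: 10 mg/kg IV tail-vein bolus or 50 mg/kg oral gavage. Sparse sampling, 3 mice per time point, from 0.083 (IV only) to 24 h. K2EDTA plasma analysed by LC-MS/MS (calibration 1–1000 ng/mL). Non-compartmental parameters; bioavailability from dose-normalized AUC ratio versus IV.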

[9] = Plasma clearance in Swiss Albino mouse at 10 mg/kg, iv by LC-MS/MS analysis; assay type: ADME, organism-based; parameters: dose 10 mg/kg, route intravenous; in short: as §3
[10] = Oral bioavailability in Swiss Albino mouse at 50 mg/kg by LC-MS/MS analysis; assay type: ADME, organism-based; details: in vivo; in short: as §3
[11] = Elimination half life in Swiss Albino mouse at 10 mg/kg, iv by LC-MS/MS analysis; assay type: ADME, organism-based; parameters: dose 10 mg/kg, route intravenous; details: in vivo, read-out: beta t1/2 (converted); in short: as §3
[12] = Metabolic stability in whole blood (unknown origin); assay type: ADME, tissue-based
[13] = Cmax in Swiss Albino mouse at 50 mg/kg, po by LC-MS/MS analysis; assay type: ADME, organism-based; parameters: dose 50 mg/kg, route oral; details: in vivo; in short: as §3
[14] = Tmax in Swiss Albino mouse at 50 mg/kg, po by LC-MS/MS analysis; assay type: ADME, organism-based; parameters: dose 50 mg/kg, route oral; details: in vivo; in short: as §3
Leishmania donovani [15] = test: Antileishmanial activity against Leishmania donovani MHOM/IN/80/Dd8 amastigotes infected in golden hamster assessed as parasite growth inhibition at 50 mg/kg, ip qd for 5 days measured on day 7 by Giemsa staining assay; assay type: functional; in short: as §2
[16] = Volume of distribution at steady state in Swiss Albino mouse at 10 mg/kg, iv by LC-MS/MS analysis; assay type: ADME, organism-based; parameters: dose 10 mg/kg, route intravenous; details: in vivo, read-out: Vdss; in short: as §3
[17] = AUClast in Swiss Albino mouse at 10 mg/kg, iv by LC-MS/MS analysis; assay type: ADME, organism-based; parameters: time 0 - last, dose 10 mg/kg, route intravenous; details: plasma; in short: as §3
[18] = Cmax in Swiss Albino mouse at 10 mg/kg, iv by LC-MS/MS analysis; assay type: ADME, organism-based; parameters: dose 10 mg/kg, route intravenous; details: in vivo; in short: as §3
[19] = Tmax in Swiss Albino mouse at 10 mg/kg, iv by LC-MS/MS analysis; assay type: ADME, organism-based; parameters: dose 10 mg/kg, route intravenous; details: in vivo; in short: as §3
[20] = AUC (infinity) in Swiss Albino mouse at 10 mg/kg, iv by LC-MS/MS analysis; assay type: ADME, organism-based; parameters: time infinity, dose 10 mg/kg, route intravenous; details: plasma; in short: as §3
[21] = Metabolic stability in plasma (unknown origin); assay type: ADME, cell-free
[22] = Solubility of the compound; assay type: physicochemical
Leishmania donovani [23] = test: Antileishmanial activity against Leishmania donovani MHOM/IN/80/Dd8 amastigotes infected in golden hamster assessed as parasite growth inhibition at 50 mg/kg, po bid for 5 days measured on day 7 by Giemsa staining assay; assay type: functional; in short: as §2
Leishmania donovani [24] = test: Antileishmanial activity against Leishmania donovani MHOM/IN/80/Dd8 amastigotes infected in golden hamster assessed as parasite growth inhibition at 30 mg/kg, po qd for 5 days measured on day 7 by Giemsa staining assay; assay type: functional; details: read-out: GI; in short: as §2

| SMILES | metabolised at 0.5 h, 1 µM [3] | metabolised at 0.5 h, 1 µM [4] | metabolised at 0.5 h, 1 µM [6] | pIC50 (Leishmania donovani [1]) | CC50 at 72 h [2] | Ratio CC50/IC50 [5] | also measured |
| --- | --- | --- | --- | --- | --- | --- | --- |
| OCC#Cc1ccc2ccccc2n1 | 22% | 99% |  | 4.97 | 26.2 µM | 2.45 |  |
| CCCc1ccc2ccccc2n1 | 98% | 100% |  | < 4.00 | 126 µM | <1.25 |  |
| N#C/C=C/c1ccc2ccccc2n1 | 100% | 100% |  | 4.54 | 155 µM | 5.41 |  |
| NC(=O)/C=C/c1ccc2ccccc2n1 | 44% | 97% |  | 4.69 | 76.3 µM | 3.74 |  |
| OC/C=C/c1ccc2cc(Cl)c(F)cc2n1 | 50% | 60% |  | 4.84 | 79.6 µM | 5.54 |  |
| FC/C=C/c1ccc2ccccc2n1 | 100% | 100% |  | 5.18 | 38.6 µM | 5.77 | solubility [22]: > 1 mg/mL |
| OC/C=C/c1ccc2ccccc2n1 | 96% | 100% |  | 5.00 | 31.9 µM | 3.17 | growth inhibition (GI) (Leishmania donovani [15]): inactive |
| OC/C=C/c1ccc2cc(F)ccc2n1 | 76% | 100% |  | 4.75 | 51.2 µM | 2.86 |  |
| COc1ccc(-c2cc(/C=C/CO)nc3cc(F)c(Cl)cc23)cc1 | 14% | 30% | 23% | 5.92 | 26.8 µM | 22.26 | growth inhibition (GI) (Leishmania donovani [23]): inactive |
| OC/C=C/c1cc(N2CCOCC2)c2cc(Cl)c(F)cc2n1 [listing 2 of 2 here] |  |  |  |  |  |  | inhibition in vivo at 50 mg/kg (Leishmania donovani [23]; read-out: GI): 84.3% |
| CN(C)c1cc(/C=C/CO)nc2cc(F)c(Cl)cc12 |  |  |  | 4.64 | 41.6 µM | 1.8 |  |
| CCCCCCCCCCCCCCCCOP(=O)([O-])OCC[N+](C)(C)C [MILTEFOSINE] |  |  |  |  | 52.7 µM | 6.27 | inhibition in vivo at 30 mg/kg (Leishmania donovani [24]): 96.5% |
| OC/C=C/c1cc(-c2ccc(F)cc2)c2cc(Cl)c(F)cc2n1 | 25% | 51% | 53% | 5.84 | 24.6 µM |  |  |
| O=C(O)/C=C/c1ccc2ccccc2n1 |  |  |  | 4.30 | > 400 µM | >7.96 |  |
| OC/C=C/c1cc(-c2cccc(F)c2)c2cc(Cl)c(F)cc2n1 | 25% | 40% | 59% | 5.75 | 21.6 µM | 12.08 |  |
| OC/C=C/c1ccc2c(F)c(Cl)ccc2n1 |  |  |  | 5.39 | 19.5 µM | 4.76 |  |
| COc1ccc2nc(/C=C/CO)ccc2c1 |  |  |  | 4.49 | 45.9 µM | 1.42 |  |

The next lines start with results.

| metabolised at 0.5 h, 1 µM [3] | metabolised at 0.5 h, 1 µM [4] | metabolised at 0.5 h, 1 µM [6] | SMILES | pIC50 (Leishmania donovani [1]) | CC50 at 72 h [2] | Ratio CC50/IC50 [5] | also measured |
| --- | --- | --- | --- | --- | --- | --- | --- |
| 8% | 34% |  | COc1ccc(-c2cc(/C=C/CO)nc3ccc(Cl)cc23)cc1 | 6.66 | 37.1 µM | 168.72 |  |
| 43% | 56% | 88% | OC/C=C/c1cc(N2CCOCC2)c2cc(Cl)ccc2n1 | 5.36 | 46.9 µM | 10.65 |  |
| 27% | 33% | 94% | OC/C=C/c1cc(Oc2ccc(F)cc2)c2cc(Cl)ccc2n1 | 5.71 | 35.4 µM | 18.07 |  |
| 35% | 45% | 66% | OC/C=C/c1cc(N2CCOCC2)c2cc(Cl)c(F)cc2n1 [listing 1 of 2 here] | 6.66 | 41.2 µM | 187.5 | inhibition in vivo at 50 mg/kg (Leishmania donovani [7]): 77.2%; AUC(0-t) [8]: 6.88 ng·h/mL; clearance [9]: 865 mL/min/kg; bioavailability [10]: 0.7%; half-life [11]: 28.2 min; Stability [12]: Unstable; Cmax [13]: 19.7 ng/mL; Tmax [14]: 15 min; inhibition in vivo at 50 mg/kg (Leishmania donovani [15]; MHOM/IN/80/Dd8, ip, route intraperitoneal, read-out: GI): 25.4%; Vd [16]: 7.54 L/kg; AUC(0-t) [17]: 193 ng·h/mL; Cmax [18]: 2230 ng/mL; Tmax [19]: 4.8 min; AUC(0-inf) [20]: 193 ng·h/mL; Stability [21]: Stable |
| 25% | 83% |  | OC/C=C/c1cc(-c2ccc(F)cc2)c2cc(Cl)ccc2n1 | 5.80 | 32.5 µM | 20.71 |  |
| 27% | 27% | 89% | CN1CCN(c2cc(/C=C/CO)nc3cc(F)c(Cl)cc23)CC1 | 5.23 | 44.6 µM | 7.58 |  |
| 17% | 50% | 99% | CC1CN(c2cc(/C=C/CO)nc3cc(F)c(Cl)cc23)CC(C)O1 (stereo not drawn) | 5.32 | 41.3 µM | 8.97 |  |
| 39% | 81% | 100% | OC/C=C/c1cc(N2CCCCC2)c2cc(Cl)c(F)cc2n1 | 5.55 | 22.3 µM | 7.86 |  |
| 87% | 100% |  | OC/C=C/c1ccc2cc(Cl)ccc2n1 | 6.07 | 28.9 µM | 33.59 |  |
| 31% | 44% | 86% | COc1cc2nc(/C=C/CO)cc(N3CCOCC3)c2cc1Cl | 5.43 | 51.8 µM | 13.92 |  |
